Experimental findings from ChEMBL document CHEMBL1142730, “Design of HIV-1 protease inhibitors active on multidrug-resistant virus” (J Med Chem, 2005) are described below.

Usually EC50 stands for the midpoint of the concentration-response curve. Low readings indicate higher potency in that assay, high ones lower potency in that assay. As usually defined, the pEC50 is the negative decadic logarithm of the EC50, by convention in mol/L. Read a high pEC50 as a small EC50. The term pCC50 denotes the CC50 on a negative log10 scale, so that one unit is a factor of ten. Lower therefore signals a high CC50.

For assay [1], the system named is Human immunodeficiency virus 1. The assay is described as follows: Protease inhibitory activity against wild type HIV-1 IIIB was determined. In kind it is functional, organism-based.
Assay [2] has as its system Human immunodeficiency virus 1. The assay is described as follows: Protease inhibitory activity against HIV-1 GSS004421 mutant strain was determined. It is filed as functional, organism-based.
The test system of assay [3] is Human immunodeficiency virus 1. The assay is described as follows: Protease inhibitory activity against HIV-1 r13363 mutant strain was determined. It is filed as functional, organism-based.
Assay [4] concerns Human immunodeficiency virus 1. Put plainly: Toxicity value against wild type HIV-1 IIIB was determined. It is filed as functional. The method in brief: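 MT4 cells (150 000 cells/mL) mock-infected, run in parallel with HIV-infected cultures over an identical compound concentration range. Incubated 3 days at 37 °C, 5% CO₂. Reduced expression of the […] GFP reporter serves as the toxicity marker.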

Assay [5] relates to Human immunodeficiency virus 1. Put plainly: Protease inhibitory activity against HIV-1 r13025 mutant strain was determined. It is filed as functional, organism-based.
Assay [6] deals with Human immunodeficiency virus 1. The assay is described as follows: Protease inhibitory activity against HIV-1 r13034 mutant strain was determined. In kind it is functional, organism-based.

SMILES strings stand for the structures.

`COC(=O)N[C@H](C(=O)N[C@@H](Cc1ccccc1)[C@@H](O)CN(Cc1ccc(-c2ccccn2)cc1)NC(=O)[C@@H](NC(=O)OC)C(C)(C)C)C(C)(C)C` [ATAZANAVIR]: in assay [1], the EC50 was 15.1 nM. Further, the pEC50 was determined as 7.32 in assay [2], 7.23 in assay [3] and 5.78 in assay [5]. For the same molecule, the pCC50 in assay [4] was found to be 4.53.

For the molecule `CC(C)(C)NC(=O)[C@@H]1CN(Cc2cccnc2)CCN1C[C@@H](O)C[C@@H](Cc1ccccc1)C(=O)N[C@H]1c2ccccc2C[C@H]1O.O`, the pEC50 in assay [6] came out at 5.9; in assay [2] it was 6.47; in assay [3] it was 6.39; in assay [5], 5.97. The same molecule showed an EC50 in assay [1] of 39.8 nM. The molecule further had a pCC50 in assay [4] below 4.49.

`CCC[C@@]1(CCc2ccccc2)CC(O)=C([C@H](CC)c2cccc(NS(=O)(=O)c3ccc(C(F)(F)F)cn3)c2)C(=O)O1` had an EC50 in assay [1] of 501 nM. Moreover, the pEC50 in assay [2] came out at 6.73; in assay [3], 6.15; in assay [5], 5.74. The same molecule returned a pCC50 in assay [4] below 4.49.

For `CC(C)CN(C[C@@H](O)[C@H](Cc1ccccc1)NC(=O)O[C@H]1CO[C@H]2OCC[C@H]21)S(=O)(=O)c1ccc2nc(N(C)CCCN3CCCC3)sc2c1`, the pEC50 in assay [6] was 7.36; in assay [2], 6.81; in assay [3] it was 5.52; in assay [5] it was 6.16. The molecule also gave an EC50 in assay [1] of 24 nM. For the same molecule, the pCC50 in assay [4] was determined as 4.58.

With `CC(C)CN(C[C@@H](O)[C@H](Cc1ccccc1)NC(=O)O[C@H]1CO[C@H]2OCC[C@H]21)S(=O)(=O)c1ccc2nc(N(C)CCN3CCCC3)oc2c1`, the pEC50 was 6.73 in assay [6], 6.55 in assay [2], 5.85 in assay [3] and 6.65 in assay [5]. Further, in assay [1], the EC50 was 33.1 nM. Further, in assay [4], the pCC50 is below 4.49.

Consider `CC(C)CN(C[C@@H](O)[C@H](Cc1ccccc1)NC(=O)OC1CCOC1)S(=O)(=O)c1ccc(N)cc1` (single isomer, unassigned), for which the pEC50 in assay [6] was found to be 6.01; in assay [2], 5.75; in assay [3] it was 4.95; in assay [5], 6.43. Besides, the EC50 in assay [1] is 43.7 nM. In assay [4], this molecule gave a pCC50 below 4.49.

Regarding `CC(C)CN(C[C@@H](O)[C@H](Cc1ccccc1)NC(=O)O[C@H]1CO[C@H]2OCC[C@H]21)S(=O)(=O)c1ccc2nc(NCCN3CCCC3)oc2c1`, the pEC50 is 7.48 in assay [6], 7.21 in assay [2], 6.88 in assay [3] and 7.12 in assay [5]. In addition, the response in assay [1] was half-maximal at 26.3 nM (EC50). This molecule came in with a pCC50 in assay [4] of 4.49.

Consider `CC(C)CN(C[C@@H](O)[C@H](Cc1ccccc1)NC(=O)O[C@H]1CO[C@H]2OCC[C@H]21)S(=O)(=O)c1ccc2nc(N(C)CCN3CCCC3)sc2c1`, for which the pEC50 was 6.85 in assay [6], 6.29 in assay [2], 5.64 in assay [3] and 6.5 in assay [5]. Further, the EC50 in assay [1] was 5.62 nM. In assay [4], the negative logarithm of the CC50 (pCC50) stood at 4.52.

As for `CNCCNc1nc2ccc(S(=O)(=O)N(CC(C)C)C[C@@H](O)[C@H](Cc3ccccc3)NC(=O)O[C@H]3CO[C@H]4OCC[C@H]43)cc2s1`, the pEC50 was 6.43 in assay [6], 6.5 in assay [2], 6.11 in assay [3] and 6.49 in assay [5]. Further, the half-maximal effective concentration (EC50) in assay [1] was 209 nM. In assay [4], this molecule registered a pCC50 below 4.49.

`CC(C)CN(C[C@@H](O)[C@H](Cc1ccccc1)NC(=O)O[C@H]1CO[C@H]2OCC[C@H]21)S(=O)(=O)c1ccc2nc(N(C)C)sc2c1` had a concentration giving a half-maximal response (EC50) in assay [1] of 3.47 nM. Also, the pEC50 in assay [2] is 6.59; in assay [3], 5.36; in assay [5], 7.31. Besides, the pCC50 in assay [4] was below 4.49.
